# Results collected from several papers.
# Compare with care: the assays were run in different laboratories.
Compound,species,matrix,route,dose,setting,Tmax [h]
C#C[C@]1(COP(=O)(O)OP(=O)(O)OP(=O)(O)O)O[C@@H](n2cnc3c(N)nc(F)nc32)C[C@@H]1O,human,plasma,oral,400 mg,single dose,12.1
CC(C)n1cc(C#N)c2cc(-n3cc(C(=O)O)cn3)ccc21,human,plasma,oral,200 mg,"single dose, fed, healthy volunteers",5
C=CC(=O)N1CCC(Oc2cc3c(Nc4ccc(Cl)c(Cl)c4F)ncnc3cc2OC)CC1,human,plasma,oral,16 mg,"single dose, fed",3.01
CC(C)[C@H](N)C(=O)NCCCS(=O)(=O)O,human,plasma,oral,256.5 mg,"multiple doses, twice daily, fasted",0.5
CO[C@@H]1[C@H](OC(=O)N2CC(CCN3CCOCC3)C2)CC[C@]2(CO2)[C@H]1[C@@]1(C)O[C@@H]1CC=C(C)C,human,plasma,subcutaneous,0.2 mg,"single dose, healthy volunteers",0.28
CC(C)(O)c1ccccc1-c1ccc2[nH]c(/C=C/c3ccc(C(F)(F)F)cc3)nc2c1,male human,plasma,oral,60 mg,"single dose, fasted",3.98
NS(=O)(=O)NCCNc1nonc1C(=NO)Nc1ccc(F)c(Br)c1,human,plasma,oral,500 mg,"multiple doses, twice daily, steady state, patients",2
CC(C)(C)N/[N+]([O-])=N/OC1CCN(c2ccc(C#N)cn2)CC1,male human,plasma,oral,,"single dose, healthy volunteers",1 to 2
Cc1nc(-c2cn3c(n2)-c2ccc(-c4cnn(C(C)(C)C(N)=O)c4)cc2OCC3)n(C(C)C)n1,human,plasma,oral,6 mg,patients,2.05
CCc1nc(C(N)=O)c(Nc2ccc(N3CCC(N4CCN(C)CC4)CC3)c(OC)c2)nc1NC1CCOCC1,human,plasma,oral,120 mg,"multiple doses, patients",3.03
CCc1nc2c(C)cc(N3CCN(CC(=O)N4CC(O)C4)CC3)cn2c1N(C)c1nc(-c2ccc(F)cc2)c(C#N)s1,human,plasma,oral,1500 mg,"fed, healthy volunteers",2
CS(=O)(=O)CCC#N,human,plasma,oral,1000 mg,"single dose, fasted",1.5
CCOc1ccc(Cc2cc([C@@H]3O[C@H](CO)[C@@H](O)[C@H](O)[C@H]3O)ccc2Cl)cc1,human,plasma,oral,10 mg,"multiple doses, steady state",0.77
COc1cc(N2CCC(N3CCN(C)CC3)CC2)ccc1Nc1ncnc(Nc2ccccc2S(=O)(=O)C(C)C)n1,human,plasma,oral,200 mg,"multiple doses, patients",2.96
C/C(=C\c1csc(C)n1)[C@@H]1C[C@@H]2O[C@]2(C)CCC[C@H](C)[C@H](O)[C@@H](C)C(=O)C(C)(C)[C@@H](O)CC(=O)N1,human,plasma,intravenous,15 mg/m²,patients,0.8
C[C@@H](c1ccc2nccn2c1)n1nnc2ncc(-c3cnn(C)c3)nc21,human,plasma,oral,200 mg,,2.5
CC(C)[C@](O)(c1ccc2cc(OC(F)F)c(OC(F)F)cc2c1)c1c[nH]nn1,female human,plasma,oral,450 mg,single dose,1.9
Cn1cc(-c2ccc(S(=O)(=O)[C@@H]3C[C@@H](C(=O)NC4(C#N)CC4)N(C(=O)C4(C(F)(F)F)CC4)C3)c(C(F)(F)F)c2)cn1,human,plasma,oral,3 mg,"single dose, fasted, healthy volunteers",5
C[C@@]1(c2cc(NC(=O)c3ccc(C#N)cn3)ccc2F)C=CSC(N)=N1,human,plasma,oral,10 mg,single dose,0.88
CC(C)n1nc(-c2ccc3oc(N)nc3c2)c2c(N)ncnc21,human,plasma,oral,3 mg,"multiple doses, once daily, patients",0.97
CCO[C@H]1CCN(Cc2c(OC)cc(C)c3[nH]ccc23)[C@H](c2ccc(C(=O)O)cc2)C1,human,plasma,oral,200 mg,"multiple doses, twice daily, patients",2
Nc1cc(C(F)(F)F)c(-c2cc(N3CCOCC3)nc(N3CCOCC3)n2)cn1,human,plasma,oral,50 mg/day,patients,1.02
Cc1nc(NC(=O)N2CCC[C@H]2C(N)=O)sc1-c1ccnc(C(C)(C)C(F)(F)F)c1,human,plasma,oral,270 mg,patients,2.02
c1cnc2ccc(Nc3nc(NC4CC4)c4nc[nH]c4n3)cc2c1,human,plasma,oral,100 mg/m²,patients,5.7
Oc1cc(O)c2c(c1)O[C@@H](c1ccc(O)c(O)c1)[C@@H](O)C2,human,plasma,oral,100 mg,single dose,1
CC(C)(Sc1ccncc1-c1ccc(C#N)c2ccccc12)C(=O)O,male human,plasma,oral,5 mg,"single dose, fasted, healthy volunteers",0.63
CCCCOC(=O)N1CCN(C(=O)[C@H](CP(=O)(O)O)NC(=O)c2cc(N3CC[C@H](OC)C3)nc(-c3ccccc3)n2)CC1,human,plasma,subcutaneous,8 mg,single dose,0.667
COc1ccc([C@@H]2CN(C(=O)[C@@H](O)CO)C[C@@]2(C)[C@@H](C)O)cc1OC1CN(c2ccc(C)cn2)C1,human,plasma,oral,1.5 mg,"single dose, healthy volunteers",1
C=CC(=O)N(C)CCOc1c(N)ncnc1-c1cc(F)cc(NC(=O)c2ccc(C3CC3)cc2F)c1C,human,blood,oral,15 mg,"single dose, healthy volunteers",0.5
C[C@@H](Nc1cc(F)cc(F)c1)c1cc(C(=O)N(C)C)cc2c(=O)cc(N3CCOCC3)oc12,human,plasma,oral,120 mg,"single dose, patients",2
O=C(Nc1c(Cl)cncc1Cl)c1ccc(OC(F)F)c(OCC2CC2)c1,human,plasma,oral,0.5 mg,single dose,0.75
O=C(O)C[C@H](O)C[C@H](O)/C=C/c1c(C2CC2)nc2ccccc2c1-c1ccc(F)cc1,human,plasma,oral,2 mg,"single dose, fasted, healthy volunteers, tablet",1.17
CO[C@H]1/C=C\C=C(/C)C(=O)NC2=CC(=O)C(NCCN(C)C)=C(C[C@@H](C)C[C@H](OC)[C@H](O)[C@@H](C)/C=C(\C)[C@@H]1OC(N)=O)C2=O,human,plasma,intravenous,12 mg/m²,"patients, infusion",1
